Our source for the cytotoxicity values is ChEMBL document CHEMBL4513216, “Probing the Open Global Health Chemical Diversity Library for Multistage-Active Starting Points for Next-Generation Antimalarials” (ACS Infect Dis, 2020).

The data set in a line: Toxicity liver stage against HepG2, at 10uM. To be noted: human, HepG2-A16-CD81EGFP cells; read-out: INHIBITION
Also on record: test concentration 10 uM, cell line HepG2-A16-CD81EGFP. The data set is classed as cell-based. The essentials: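 Uninfected HepG2-A16-CD81EGFP cells, 3 × 10^3 per well, 1536-well, plated on prespotted compound at 10 μM final, parasite-free screening media added to match infected plates; puromycin 10 μM positive, DMSO 0.5% negative; run in parallel with 48 h PbLuc assay at 37 °C, 5% CO2; viability by CellTiter-Glo luminescence, normalized to controls.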
With `CCn1cc(C(=O)N2CCOCC2)cn1`, the cytotoxicity at 10 µM was found to be 0.805%.

As for `CN(C)C(=O)C(C)(C)c1ccc2c(c1)OCCO2`, the cytotoxicity at 10 µM is -1.52%.

Take `Cc1ccc(CN(CCCn2ccnc2)Cc2c(F)cccc2F)s1`: the cytotoxicity at 10 µM was determined as 2.76%.

Take `CCC(CC)c1nnc(NC(=O)N2CCC(C(N)=O)CC2)s1`: the cytotoxicity at 10 µM was determined as 8.26%.

Regarding `O=C(NCCN1CCOCC1)c1cc(Cl)c2c(c1)OCCCO2`, the cytotoxicity at 10 µM was -5.29%.

For `c1ncn(CC2CCCN(Cc3nc(-c4ccoc4)no3)C2)n1` (stereo not drawn), the cytotoxicity at 10 µM is -1.43%.

Turning to `CCC(=O)N1CCC(c2ncc3c(n2)CCNC3)CC1`, the cytotoxicity at 10 µM was -22.5%.

For the compound `Cc1nc2sccn2c1CNC1(c2ccccc2F)CCCC1`, the cytotoxicity at 10 µM amounted to 11.3%.

`C[C@H](c1ccc(Cl)cc1)n1c(C2CC2)n[nH]c1=O`: the cytotoxicity at 10 µM was found to be 9.33%.

On to `Cc1ccc(S(=O)(=O)NC(CO)CC(C)C)cc1N(C)C` (stereo not drawn), for which the cytotoxicity at 10 µM was -0.996%.

Take `CC(C)c1noc(-c2ccc(NCCCN3CCCC(O)C3)nc2)n1` (stereo not drawn): the cytotoxicity at 10 µM was -6.87%.

Take `Cc1ccc(N2C[C@@H]3CN(Cc4ccoc4)CCO[C@@H]3C2)nn1`: the cytotoxicity at 10 µM is -12.8%.

Consider `Cc1cccnc1CN1CCN(C(=O)c2cc(Cl)c[nH]c2=O)CC1`, for which the cytotoxicity at 10 µM amounted to 6.22%.

Take `COc1cccc(CN2CCCCC2CN2CCOCC2)c1F` (stereo not drawn): the cytotoxicity at 10 µM is 2.64%.

Regarding `CN(C)C(=O)CC1CCOc2ccccc21` (stereo not drawn), the cytotoxicity at 10 µM came out at 4.17%.

As for `CCNc1cc2c(nn1)CCN(C(=O)CC1CCCCC1)C2`, the cytotoxicity at 10 µM is -10.3%.

Turning to `CC(C)(C)c1noc(CCCC(=O)N2CCNC(=O)CC2)n1`, the cytotoxicity at 10 µM is -7.49%.

For `C=Cn1ncc(CN2C[C@@H]3CCCN3C[C@H]2Cc2ccccc2)c1C`, the cytotoxicity at 10 µM was -18.5%.

In the case of `CC1CCCN(C(=O)CNC(=O)c2ccoc2)C1` (stereo not drawn), the cytotoxicity at 10 µM was -0.775%.

Regarding `Cn1cc(Cl)c(C(=O)N2CCc3nc4sccc4c(=O)n3CC2)n1`, the cytotoxicity at 10 µM is -3.04%.

In the case of `Cn1cc(C2CCCN2C(=O)c2ccc(OCC3CC3)nc2)cn1` (stereo not drawn), the cytotoxicity at 10 µM was -7.77%.

`Cc1cnc(CN(C)C2CCCN(Cc3noc(C4CC4)n3)C2)cn1` (stereo not drawn): the cytotoxicity at 10 µM is -2.13%.

For the compound `Cn1ncc2c(=O)[nH]c(N3CCN(C(=O)c4ccsc4)CC3)nc21`, the cytotoxicity at 10 µM is -6.17%.

On to `Cc1ccc(-c2nnc(CN3CCN(c4ccccn4)CC3)o2)cc1`, for which the cytotoxicity at 10 µM is -5.34%.

For the compound `O=C(NCCc1c[nH]cn1)c1ccc(S(=O)(=O)NC2CCOC2)cc1` (stereo not drawn), the cytotoxicity at 10 µM is -1.91%.

`CC1CN(C)CCN1CC(=O)NCCOc1ccc2c(c1)OCO2` (stereo not drawn): the cytotoxicity at 10 µM was -6.66%.

Turning to `Cn1c(=O)[nH]c2cc(C(=O)OCC(F)F)ccc21`, the cytotoxicity at 10 µM was -17.3%.

Consider `Cc1cc(C)n(-c2ccc(NCCNS(=O)(=O)c3ccccc3)nn2)n1`, for which the cytotoxicity at 10 µM is -0.771%.

As to `CNC(=O)C1(c2cnccn2)CCCN1C(=O)c1ccn(C)n1` (stereo not drawn), the cytotoxicity at 10 µM was -5.15%.

For the compound `c1cc(CN2C[C@@H]3OCCN(CCN4CCCC4)[C@@H]3C2)ccn1`, the cytotoxicity at 10 µM came out at 3.39%.

Turning to `CN1CCc2nc(C3CCCN(C(=O)CC4CCCCC4)C3)ncc2C1` (stereo not drawn), the cytotoxicity at 10 µM is -8.36%.

Regarding `Cc1cc(C2CCCN2C(=O)Nc2cn[nH]c2)on1` (stereo not drawn), the cytotoxicity at 10 µM is 1.24%.

Take `N#Cc1cc(F)c(NCCc2ccc(F)cc2)c(F)c1`: the cytotoxicity at 10 µM was -60.3%.

Consider `O=C1CCNc2ncc(-c3ccccc3Cl)cc2CN1C1CC1`, for which the cytotoxicity at 10 µM was found to be 8.89%.

Consider `Cc1cnc2c(c1)N(C(=O)c1ccc(=O)n(C)c1)CCO2`, for which the cytotoxicity at 10 µM stood at 0.965%.

On to `Cc1oc(C)c(C(=O)NCc2ccccn2)c1C`, for which the cytotoxicity at 10 µM is -0.729%.

With `Cc1cc(C)n2nc(C(=O)N3CCCC4(CCOC4)C3)cc2n1` (stereo not drawn), the cytotoxicity at 10 µM was 7.73%.

Turning to `CCC(NC(=O)c1ccc(OC)nn1)c1nc(C(F)(F)F)cs1` (stereo not drawn), the cytotoxicity at 10 µM was -3.41%.

Take `O=C(O)c1ccnc(-c2ccnc(COc3cccc(F)c3)n2)c1`: the cytotoxicity at 10 µM was -2.31%.

With `CCCc1cc(C(=O)N2CC(c3ccncc3)C2)ccn1`, the cytotoxicity at 10 µM was found to be 2.36%.

With `Cn1nc(C(=O)N2CCOCC2)c2c1CN(CC1CC1)C2`, the cytotoxicity at 10 µM was -90.1%.

As to `CC(C)N(C)Cc1cnc2n1CCN(Cc1cccc(F)c1)C2`, the cytotoxicity at 10 µM is -2.92%.

With `CCOCC1CN(S(C)(=O)=O)Cc2ncn(CC3CC3)c21` (stereo not drawn), the cytotoxicity at 10 µM was -12%.

For `Cn1cc(C(=O)N2CCC(c3ncc[nH]3)CC2)cn1`, the cytotoxicity at 10 µM was -5.42%.

Turning to `CN1CCN(c2cc(CNC(=O)Cn3cccn3)ccn2)CC1`, the cytotoxicity at 10 µM is -11.6%.

As for `CSc1ccc(CN(CCO)C(=O)CCNC(C)=O)cc1`, the cytotoxicity at 10 µM worked out at 5.42%.

With `Cc1ccc(CN2CCC[C@]3(C(=O)O)CN(CC4CC4)C[C@@H]3C2)s1`, the cytotoxicity at 10 µM is -112%.

Regarding `Cc1csc(CNC(=O)N(C)Cc2ccc3c(c2)OCO3)n1`, the cytotoxicity at 10 µM was -4.31%.

`CCN1C(=O)CCC12CCCN(Cc1ccc(F)cc1)CC2` (stereo not drawn): the cytotoxicity at 10 µM was -0.861%.

For `NC(=O)CCC1CCCN(c2ccnc3cc(F)ccc23)C1` (stereo not drawn), the cytotoxicity at 10 µM came to 14.6%.

Regarding `Cc1cccc(NC2CCN(C(=O)Nc3ccc(F)cc3C)CC2)n1`, the cytotoxicity at 10 µM is -11.7%.

Consider `CCn1ccnc1CN1CCN(c2nc(C)cc(OC)n2)CC1`, for which the cytotoxicity at 10 µM was -5.48%.

Regarding `CN(c1ccc(-c2nc(C3CC3)no2)cn1)C1CCOCC1`, the cytotoxicity at 10 µM was -10.8%.

Turning to `O=C(Cc1ccccn1)N1CCc2ncnc(N3CCCC3)c2CC1`, the cytotoxicity at 10 µM is -2.13%.

For `O=C1COc2cc(C(=O)NS(=O)(=O)c3ccc(F)cc3)ccc2N1`, the cytotoxicity at 10 µM is -8.47%.

As to `Cc1ccc(S(=O)(=O)N2CCC(S(=O)(=O)c3nncn3C)CC2)cc1C`, the cytotoxicity at 10 µM was -6.9%.

On to `CC(C)C(C)NC(=O)CNc1cc2c(cc1Cl)NC(=O)CO2` (stereo not drawn), for which the cytotoxicity at 10 µM stood at 0.529%.

Regarding `Cc1cc2nc(C(C)C)cc(N[C@H](C(N)=O)C(C)C)n2n1`, the cytotoxicity at 10 µM is -1.66%.

On to `NC(=O)c1ccc(CNC2CCCSC2)cc1` (stereo not drawn), for which the cytotoxicity at 10 µM was -9.44%.

In the case of `O=S(=O)(C1CC1)N1CCC2(COCc3cnc(NCC4CC4)nc32)C1` (stereo not drawn), the cytotoxicity at 10 µM was 6.38%.

Take `CCc1nnc(CN(C)c2cc(C)nc3c(C)c(C)nn23)o1`: the cytotoxicity at 10 µM came to 0.126%.

As to `Cc1cccc(CNCc2c(C)nn(C)c2N2CCOCC2)n1`, the cytotoxicity at 10 µM was -10.9%.

As to `COc1ncccc1NC(=O)C1CCS(=O)(=O)C1` (stereo not drawn), the cytotoxicity at 10 µM was -4.48%.

With `CN1CC2(CCN(C(=O)c3ccc4nccnc4c3)CC2)CC1=O`, the cytotoxicity at 10 µM is -1.7%.

On to `CS(=O)(=O)N(Cc1ccon1)c1ccc2c(c1)OCO2`, for which the cytotoxicity at 10 µM came to 1.06%.

For `OC(CN1CCC(c2ccn[nH]2)CC1)c1ccc(F)cc1` (stereo not drawn), the cytotoxicity at 10 µM is -28.9%.

On to `CN(Cc1cc2n(n1)CCCNC2)Cc1cc(-c2ccncc2)no1`, for which the cytotoxicity at 10 µM stood at 3.67%.

In the case of `Cn1cnc2c1CCN(Cc1cccc(OCC(N)=O)c1)C2`, the cytotoxicity at 10 µM was -9.98%.

Turning to `CC(C)c1cc(NC(=O)CN2CCCC(Cn3cncn3)C2)on1` (stereo not drawn), the cytotoxicity at 10 µM worked out at 14%.

For the compound `COc1cc(F)c(NCc2nc3ccccc3n2C)cc1OC`, the cytotoxicity at 10 µM was 26.5%.

Regarding `Cc1cc(=O)n(CC(=O)Nc2ccc(Cl)cc2)nc1C`, the cytotoxicity at 10 µM is -1.74%.

For the compound `CC(Cn1cccn1)NC(=O)NCCCN1CCc2ccccc2C1` (stereo not drawn), the cytotoxicity at 10 µM was -3.08%.

Consider `CCCN(Cc1cnn(C)c1)S(=O)(=O)c1cccc(F)c1C#N`, for which the cytotoxicity at 10 µM was -9.04%.

`C[C@@H]1CN(C2CCOC2)C[C@]12CCN(Cc1cccnc1)C2=O` (stereo partly drawn): the cytotoxicity at 10 µM is -106%.

Consider `CN(Cc1cn2c(n1)CN(C(=O)C1CCCO1)CC2)Cc1ccco1` (stereo not drawn), for which the cytotoxicity at 10 µM was 8.24%.

With `CC(C)c1noc([C@@H]2C[C@H](NS(=O)(=O)Cc3ccccc3)CN2C)n1`, the cytotoxicity at 10 µM was -2.1%.

For the compound `COCCn1ccnc1C1CCCN(C(=O)c2cc(F)cc(F)c2)C1` (stereo not drawn), the cytotoxicity at 10 µM came out at 8.86%.

`COCCNC1(c2ccc(Cl)cc2)CCOCC1`: the cytotoxicity at 10 µM is 7.06%.

Turning to `COC(=O)NCC(=O)N1CCC(c2cc3ccccc3[nH]2)CC1`, the cytotoxicity at 10 µM is -8.55%.

Regarding `Cc1cnn(CC(C)NCc2ccncc2)c1` (stereo not drawn), the cytotoxicity at 10 µM was -2.81%.

As to `Cn1cc(CNc2cnn(CCO)c2)c(-c2ccncc2)n1`, the cytotoxicity at 10 µM was found to be 1.56%.

In the case of `COCCO[C@@H]1C[C@H]2CN(C(=O)c3cccnc3)CCN2C1`, the cytotoxicity at 10 µM was -4.58%.

For the compound `CC(C)c1nnc2n1CCN(Cc1ccc3c(c1)OCCO3)C2`, the cytotoxicity at 10 µM was -0.234%.

Turning to `CCOC(=O)c1n[nH]cc1CN1CCOC(Cc2ccc(F)cc2)C1` (stereo not drawn), the cytotoxicity at 10 µM is -3.92%.

Take `CN(CCc1ccccc1)Cc1c(C2CC2)[nH]c2ncccc12`: the cytotoxicity at 10 µM turned out to be 0.145%.

As to `CCCc1nc(CN2CCN(Cc3noc(CCC)n3)CC2)no1`, the cytotoxicity at 10 µM is -0.914%.

Turning to `CCc1ccc(C2CC(=O)Nc3cc(OC)c(NS(C)(=O)=O)cc32)o1` (stereo not drawn), the cytotoxicity at 10 µM was found to be 3.25%.

On to `COc1ccccc1C(NC(=O)NC1CC1)c1noc(C)n1` (stereo not drawn), for which the cytotoxicity at 10 µM is -4.12%.

Turning to `CC(C)(CN1CCC2(CCOCC2)CC1)N1CCOCC1`, the cytotoxicity at 10 µM was -148%.

`NS(=O)(=O)c1cnn(CCC(=O)N(C2CCCCC2)C2CC2)c1`: the cytotoxicity at 10 µM is -0.157%.

Take `CNc1nc(CNC(=O)Nc2cccc(CC(F)(F)F)c2)cs1`: the cytotoxicity at 10 µM is -9.77%.

`CN(Cc1cncnc1)[C@H]1CN(C(=O)c2ccco2)[C@@H]2CCCO[C@@H]21`: the cytotoxicity at 10 µM is -101%.

As to `CCc1ncc2c(n1)CN(Cc1ncc(C(C)(C)C)o1)CC2`, the cytotoxicity at 10 µM is -15.9%.

Regarding `Cc1cnn(CC2CN(CCc3cccs3)CCO2)c1` (stereo not drawn), the cytotoxicity at 10 µM is -14.2%.

For `O=C(NCc1ccc(Br)cc1F)C1(O)CCSCC1`, the cytotoxicity at 10 µM is 6.4%.

As for `Cc1ccc(O)c(CNc2cccc(CN3CCSCC3)c2)n1`, the cytotoxicity at 10 µM is -7.94%.

`CN(Cc1cnn(C)c1)C(=O)Nc1cccnc1-n1cccn1`: the cytotoxicity at 10 µM was -1.32%.

For `Cc1nn(C)cc1-c1ccnc(N2CCCN(CC(C)C)CC2)n1`, the cytotoxicity at 10 µM was determined as 4.26%.
